Measured values from ChEMBL document CHEMBL4689842, “EUbOPEN Chemogenomics Library wave 1” (2021).

Test system: Fibroblast
Test: Multiplex assay against human fibroblast
Type: toxicity, cell-based
Procedure, shortened: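 Live cells were stained at seeding with Hoechst33342, BioTracker Green Microtubule Cytoskeleton Dye, MitoTracker Red and Annexin V Alexa Fluor 680, then imaged on a CQ1 microscope at 37°C and 5% CO2 after compound addition. CellPathfinder machine-learning gating split cells into Hoechst high-intensity objects or normal cells. Normal cells were split into healthy, pyknosed or fragmented nuclei, and pyknosed cells into mitotic or apoptotic. Tubulin, mitochondrial-mass and membrane-permeability phenotypes are per cents of healthy-nucleus cells.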

[1] = 12 h, 1 µM, compound concentration 1 uM, replicate 1
[2] = 12 h, 1 µM, compound concentration 1 uM, replicate 2
[3] = 12 h, 10 µM, compound concentration 10 uM, replicate 1
[4] = 12 h, 10 µM, compound concentration 10 uM, replicate 2
[5] = 24 h, 1 µM, compound concentration 1 uM, replicate 1
[6] = 24 h, 1 µM, compound concentration 1 uM, replicate 2
[7] = 24 h, 10 µM, compound concentration 10 uM, replicate 1
[8] = 24 h, 10 µM, compound concentration 10 uM, replicate 2
[9] = 48 h, 1 µM, compound concentration 1 uM, replicate 1
[10] = 48 h, 1 µM, compound concentration 1 uM, replicate 2
[11] = 48 h, 10 µM, compound concentration 10 uM, replicate 1
[12] = 48 h, 10 µM, compound concentration 10 uM, replicate 2

COc1cccc([C@@H](C)NCCCc2ccccc2Cl)c1.Cl [TECALCET HYDROCHLORIDE]
Population Apoptotic (%) [1]: 55% | Population Fragmented Nuclei (%) [1]: 20% | Population Healthy Nuclei (%) [1]: 53% | Population Hoechst High Intensity Objects (%) [1]: 9% | Population Membrane Permeable-Phenotype (%) [1]: 22% | Population Mitochondria Different-Phenotype (%) [1]: 4% | Population Mitotic Cells (%) [1]: 44% | Population Normal (%) [1]: 90% | Population Pyknosed Nuclei (%) [1]: 25% | Population Tubulin-Different-Phenotype (%) [1]: 53% | Total Cell Count [1]: 222 | Population Apoptotic (%) [2]: 16% | Population Fragmented Nuclei (%) [2]: 10% | Population Healthy Nuclei (%) [2]: 81% | Population Hoechst High Intensity Objects (%) [2]: 10% | Population Membrane Permeable-Phenotype (%) [2]: 6% | Population Mitochondria Different-Phenotype (%) [2]: 20% | Population Mitotic Cells (%) [2]: 83% | Population Normal (%) [2]: 89% | Population Pyknosed Nuclei (%) [2]: 8% | Population Tubulin-Different-Phenotype (%) [2]: 18% | Total Cell Count [2]: 70 | Population Apoptotic (%) [3]: 62% | Population Fragmented Nuclei (%) [3]: 26% | Population Healthy Nuclei (%) [3]: 43% | Population Hoechst High Intensity Objects (%) [3]: 12% | Population Membrane Permeable-Phenotype (%) [3]: 11% | Population Mitochondria Different-Phenotype (%) [3]: 17% | Population Mitotic Cells (%) [3]: 37% | Population Normal (%) [3]: 87% | Population Pyknosed Nuclei (%) [3]: 29% | Population Tubulin-Different-Phenotype (%) [3]: 71% | Total Cell Count [3]: 183 | Population Apoptotic (%) [4]: 41% | Population Fragmented Nuclei (%) [4]: 7% | Population Healthy Nuclei (%) [4]: 75% | Population Hoechst High Intensity Objects (%) [4]: 5% | Population Membrane Permeable-Phenotype (%) [4]: 18% | Population Mitochondria Different-Phenotype (%) [4]: 90% | Population Mitotic Cells (%) [4]: 58% | Population Normal (%) [4]: 94% | Population Pyknosed Nuclei (%) [4]: 17% | Population Tubulin-Different-Phenotype (%) [4]: 96% | Total Cell Count [4]: 83 | Population Apoptotic (%) [5]: 56% | Population Fragmented Nuclei (%) [5]: 28% | Population Healthy Nuclei (%) [5]: 50% | Population Hoechst High Intensity Objects (%) [5]: 10% | Population Membrane Permeable-Phenotype (%) [5]: 26% | Population Mitochondria Different-Phenotype (%) [5]: 4% | Population Mitotic Cells (%) [5]: 43% | Population Normal (%) [5]: 89% | Population Pyknosed Nuclei (%) [5]: 21% | Population Tubulin-Different-Phenotype (%) [5]: 62% | Total Cell Count [5]: 217 | Population Apoptotic (%) [6]: 77% | Population Fragmented Nuclei (%) [6]: 8% | Population Healthy Nuclei (%) [6]: 80% | Population Hoechst High Intensity Objects (%) [6]: 8% | Population Membrane Permeable-Phenotype (%) [6]: 6% | Population Mitochondria Different-Phenotype (%) [6]: 6% | Population Mitotic Cells (%) [6]: 22% | Population Normal (%) [6]: 91% | Population Pyknosed Nuclei (%) [6]: 10% | Population Tubulin-Different-Phenotype (%) [6]: 12% | Total Cell Count [6]: 95 | Population Apoptotic (%) [7]: 61% | Population Fragmented Nuclei (%) [7]: 25% | Population Healthy Nuclei (%) [7]: 53% | Population Hoechst High Intensity Objects (%) [7]: 17% | Population Membrane Permeable-Phenotype (%) [7]: 13% | Population Mitochondria Different-Phenotype (%) [7]: 31% | Population Mitotic Cells (%) [7]: 38% | Population Normal (%) [7]: 82% | Population Pyknosed Nuclei (%) [7]: 21% | Population Tubulin-Different-Phenotype (%) [7]: 75% | Total Cell Count [7]: 178 | Population Apoptotic (%) [8]: 35% | Population Fragmented Nuclei (%) [8]: 8% | Population Healthy Nuclei (%) [8]: 70% | Population Hoechst High Intensity Objects (%) [8]: 8% | Population Membrane Permeable-Phenotype (%) [8]: 24% | Population Mitochondria Different-Phenotype (%) [8]: 91% | Population Mitotic Cells (%) [8]: 64% | Population Normal (%) [8]: 91% | Population Pyknosed Nuclei (%) [8]: 20% | Population Tubulin-Different-Phenotype (%) [8]: 92% | Total Cell Count [8]: 97 | Population Apoptotic (%) [9]: 54% | Population Fragmented Nuclei (%) [9]: 28% | Population Healthy Nuclei (%) [9]: 60% | Population Hoechst High Intensity Objects (%) [9]: 10% | Population Membrane Permeable-Phenotype (%) [9]: 19% | Population Mitochondria Different-Phenotype (%) [9]: 3% | Population Mitotic Cells (%) [9]: 45% | Population Normal (%) [9]: 89% | Population Pyknosed Nuclei (%) [9]: 10% | Population Tubulin-Different-Phenotype (%) [9]: 42% | Total Cell Count [9]: 229 | Population Apoptotic (%) [10]: 0% | Population Healthy Nuclei (%) [10]: 70% | Population Hoechst High Intensity Objects (%) [10]: 13% | Population Membrane Permeable-Phenotype (%) [10]: 13% | Population Mitochondria Different-Phenotype (%) [10]: 4% | Population Mitotic Cells (%) [10]: 100% | Population Normal (%) [10]: 87% | Population Pyknosed Nuclei (%) [10]: 1% | Population Tubulin-Different-Phenotype (%) [10]: 40% | Total Cell Count [10]: 100 | Population Apoptotic (%) [11]: 76% | Population Fragmented Nuclei (%) [11]: 46% | Population Healthy Nuclei (%) [11]: 45% | Population Hoechst High Intensity Objects (%) [11]: 21% | Population Membrane Permeable-Phenotype (%) [11]: 6% | Population Mitochondria Different-Phenotype (%) [11]: 16% | Population Mitotic Cells (%) [11]: 23% | Population Normal (%) [11]: 78% | Population Pyknosed Nuclei (%) [11]: 8% | Population Tubulin-Different-Phenotype (%) [11]: 60% | Total Cell Count [11]: 207 | Population Apoptotic (%) [12]: 0% | Population Fragmented Nuclei (%) [12]: 56% | Population Healthy Nuclei (%) [12]: 43% | Population Hoechst High Intensity Objects (%) [12]: 15% | Population Membrane Permeable-Phenotype (%) [12]: 0% | Population Mitochondria Different-Phenotype (%) [12]: 12% | Population Mitotic Cells (%) [12]: 100% | Population Normal (%) [12]: 84% | Population Pyknosed Nuclei (%) [12]: 0% | Population Tubulin-Different-Phenotype (%) [12]: 76% | Total Cell Count [12]: 138
